Screening results (PubChem)
Most compounds without a hit are left out; they make up all but 4% or so of the library.
KCNQ1 block: inhibitors of human KCNQ1 channel, primary screen, cell-based, thallium flux, high-throughput; CHO-K1 KCNQ1, FluxOR thallium flux fluorescence; hits give high values; 310,000 compounds, 1.3% hits; AID 2642, 2010; B-score at 10 µM;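 active means compounds whose thallium flux B-score, printed positive for inhibition, exceeds three library SD while starting fluorescence stays within three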;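 further: channel opened by potassium depolarization with thallium stimulus after 20 min compound exposure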
hERG rescue: hERG rescue from dofetilide block, primary screen, cell-based, CHO-hERG, FluxOR thallium flux, dofetilide IC70 | dofetilide IC70 present | activation (rescue from dofetilide block), less the hit threshold, % at 10 µM | 310,000 compounds, 0.51% hits | AID 1511, 2009;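 active means activation above the mean of controls blocked by dofetilide plus 5 SD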;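 further: thallium influx through hERG after potassium depolarization seen as dye fluorescence rise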
PHOSPHO1 inh: PubChem AID 1565. Phosphoethanolamine/phosphocholine phosphatase (Homo sapiens), Q8TCT1. recombinant PHOSPHO1, absorbance phosphatase assay. inhibition, % at 13.3 µM. 290,000 compounds, 1.1% hits; in the data active means inhibition above about 60%
Target sequence (Q8TCT1 whole entry, looked up): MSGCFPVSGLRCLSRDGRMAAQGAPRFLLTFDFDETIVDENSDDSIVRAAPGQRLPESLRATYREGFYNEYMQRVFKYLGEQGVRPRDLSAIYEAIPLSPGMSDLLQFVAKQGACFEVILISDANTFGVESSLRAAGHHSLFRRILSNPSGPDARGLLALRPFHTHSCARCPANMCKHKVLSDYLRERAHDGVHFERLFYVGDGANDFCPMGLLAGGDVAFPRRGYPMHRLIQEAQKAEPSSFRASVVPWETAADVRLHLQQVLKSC
KCNQ1 pot: potentiators or activators of KCNQ1 channel, primary screen, cell-based, thallium flux, high-throughput | CHO-K1 KCNQ1, thallium flux FluxOR fluorescence; hits give high values | B-score at 10 µM | 310,000 compounds, 0.35% hits | AID 2648, 2010;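 active means fluorescence ratio B-score, a plate-corrected score, at least three library SD, with initial intensity B-score within 5 SD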
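System: CHO-K1 cells stably expressing KCNQ1 / Medium: assay buffer for compound exposure, DMSO matched across wells / Reagent: thallium- and potassium-containing depolarizing buffer / Compound: one concentration, matched DMSO / Incubation: 20 min compound pretreatment at room temperature / Measured by: kinetic FluxOR fluorescence, 10 s baseline plus 110 s post-stimulus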
KCNK3 inh: human KCNK3 channel inhibitors, primary screen, CHO cells, FluxOR thallium flux, B-score; B-score at 10 µM; 340,000 compounds, 0.84% hits; FluxOR fluorescence; hits give low values;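 active means B-score under library mean minus 4 SD, starting fluorescence ratio at most library mean plus 5 SD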;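 further: more negative B-score means stronger inhibition of thallium flux through KCNK3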
KCNK9 block: KCNK9 potassium channel inhibitors, primary screen, HEK293 cells, thallium flux | Potassium channel subfamily K member 9 (Homo sapiens), Q9NPC2 | FluxOR thallium flux fluorescence; hits give low values | B-score at 10 µM | 310,000 compounds, 1.2% hits;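 active means ratio B-score over 3 SD below the library mean, with starting fluorescence within 5 SD of its mean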;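 further: negative B-score means less thallium flux so channel inhibition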
KCNK9 block conf: KCNK9 potassium channel inhibitors, confirmation, HEK293 cells, thallium flux, duplicate. inhibition, % at 10 µM. AID 492992, 2010. shares compounds with KCNK9 block. FluxOR thallium flux fluorescence. 4,900 compounds, 43% hits;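 active means thallium signal inhibited by more than 5 SD of the compound-free buffer control wells, on both duplicate plates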;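 further: 0% = assay buffer control wells without compound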
Kir21 sel: mouse Kir2.1 channel inhibition, confirmation, selectivity assay for KCNK9 modulator project, cell-based, HEK293, thallium flux; shares compounds with KCNK9 block; Kir2.1 cells, FluxOR thallium flux fluorescence; inhibition, % at 10 µM; 4,900 compounds, 4% hits; AID 492993, 2010;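 active means thallium signal drop more than 5 SD beyond the mean of the no-compound control wells, seen in both duplicate plates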;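 further: signal is fluorescence rise after thallium addition divided by baseline fluorescence; plate controls were assay buffer only for no effect and full block by chlorpromazine control for full effect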
KCNK9 uninduced: thallium flux in non-induced HEK293 cells, confirmation, counter-screen for KCNK9 inhibitor project, cell-based, second counter screen, non-induced KCNK9-HEK293; shares compounds with KCNK9 block; FluxOR thallium flux; inhibition, % at 10 µM; 4,900 compounds, 40% hits;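 active means thallium signal drop beyond 5 SD of the untreated control mean, on both duplicate plates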;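 further: plate controls were buffer only IC0 wells for no effect and SID17386958 at its maximal inhibitory level for full effect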
Numbers without * were called inactive; i = inactive; . = no result shown.

SMILES | KCNQ1 block | hERG rescue | PHOSPHO1 inh | KCNQ1 pot | KCNK3 inh | KCNK9 block | KCNK9 block conf | Kir21 sel | KCNK9 uninduced
C[C@H](NC(=O)c1nc[nH]c1C(=O)NCC(=O)OCc1ccccc1)c1ccccc1 | i | -17.8 | -7.3 | i | i | i | . | . | .
CC(C)CCNC(=O)c1onc(CSc2ccc(F)cc2)c1C(=O)NCCC(C)C | 7* | -2.5 | . | i | i | i | i | i | i
CCC(C)NC(=O)CSc1nc2c(sc3ccccc32)c(=O)n1CCCN1CCOCC1 (stereo unspecified) | i | -10.7 | 6.8 | i | i | i | . | . | .
Cc1nnc(NC(=O)CCSc2ccccc2)s1 | i | -15.0 | 7.0 | i | i | i | . | . | .
Cc1csc(NC(=O)c2ccc(Cl)nc2)n1 | i | -3.2 | 27.0 | i | i | i | . | . | .
O=C(COc1ccc(Cl)cc1Cl)N1CCCN(C(=O)COc2ccc(Cl)cc2Cl)CC1 | i | -14.6 | 0.5 | i | i | -11.3* | 36.5%* | i | i
CCOC(=O)c1ccc(NC2c3ccccc3C(=O)N2c2ccc(C)cn2)cc1 (stereo unspecified) | i | -6.6 | 8.6 | i | i | i | . | . | .
Cc1sc2ncnc(NC3CCN(Cc4ccccc4)CC3)c2c1C | i | -27.6 | 42.8 | i | i | i | . | . | .
O=C(CC(SCc1ccco1)c1ccc(O)cc1)c1cccs1 (stereo unspecified) | i | -14.3 | 23.0 | i | i | i | . | . | .
Cc1ccc(Cl)cc1NC(=O)COC(=O)CC1CC2CCC1C2 (stereo unspecified) | i | -0.1 | 4.1 | i | i | i | . | . | .
O=C(COc1ccccc1[N+](=O)[O-])Nc1ccc2oc(=O)ccc2c1 | i | -4.2 | 4.5 | i | i | -9.63* | i | i | i
CCOC(=O)C1CCCN(C2=NC(=O)/C(=C/c3ccc(N(C)C)cc3)S2)C1 (stereo unspecified) | 8* | -28.8 | -3.0 | i | i | -8.42* | 55.5%* | i | 86.0%*
CS(=O)(=O)Nc1ccc(C2=NN(C(=O)CCCC(=O)O)C(c3cccs3)C2)cc1 (stereo unspecified) | i | -7.8 | 28.6 | i | i | i | . | . | .
CCOC(=O)c1cnn(-c2nc(CC)nc3sc4c(c23)CCC4)c1N | i | -6.3 | -15.6 | i | i | -10.2* | 36.0%* | i | i
COC(=O)c1ccccc1Oc1nc(Cl)cc(OC)n1 | i | -4.9 | -16.3 | i | i | i | . | . | .
COc1ccc(OC)c(-c2cc(C3CCN(C(=O)OC(C)(C)C)CC3)[nH]n2)c1 | i | -13.2 | 39.7 | i | i | i | . | . | .
COc1ccc(C(=O)C(OC(=O)c2ccccc2Cl)c2ccccc2)cc1 (stereo unspecified) | i | -10.1 | -16.4 | i | i | -8.12* | 59.5%* | i | 24.5%*
Cn1c(=O)c2c(ncn2CC(=O)OCC(=O)NC(c2ccccc2)c2ccccc2)n(C)c1=O | i | -11.2 | -5.2 | i | i | i | . | . | .
CC(C)(C)c1ccc(SCCc2cccnc2)cc1 | i | 0.3 | 27.3 | i | i | i | i | i | i
